Results published in BindingDB's records for doi:10.1021/acs.jmedchem.8b01327 (2019).

Molecular target: Mu-type opioid receptor (Rattus norvegicus, UniProt P33535)
Assay: Displacement of [3H]DAMGO from mu opioid receptor in rat brain membranes incubated for 45 mins by liquid scintillation counting method
How it was run: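 Rat brain membranes (cerebella removed; 0.3–0.5 mg protein) in 50 mM Tris-HCl, pH 7.4, were incubated 45 min at 35 °C with 1 nM [3H]DAMGO (MOR) or 0.5 nM [3H][Ile5,6]deltorphin II (DOR) plus varied test concentrations. Nonspecific binding was set with 10 μM naloxone. Samples were GF/C filtered, washed and scintillation counted. Ki was obtained by Cheng–Prusoff; duplicates, 3–4 experiments.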

Mu-type opioid receptor, sequence (P33535 whole entry): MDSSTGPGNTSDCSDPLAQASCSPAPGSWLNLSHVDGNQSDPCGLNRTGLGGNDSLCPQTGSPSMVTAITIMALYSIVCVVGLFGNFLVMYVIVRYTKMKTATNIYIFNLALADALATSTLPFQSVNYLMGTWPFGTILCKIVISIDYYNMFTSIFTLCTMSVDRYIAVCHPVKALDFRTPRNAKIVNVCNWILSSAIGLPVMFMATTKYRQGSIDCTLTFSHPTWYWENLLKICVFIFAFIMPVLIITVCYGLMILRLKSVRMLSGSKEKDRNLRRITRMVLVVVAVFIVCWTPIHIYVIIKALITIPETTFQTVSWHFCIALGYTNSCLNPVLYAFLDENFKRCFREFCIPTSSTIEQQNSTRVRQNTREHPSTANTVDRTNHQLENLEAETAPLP

CO[C@@]12CC[C@@H](N[C@@H](CC(N)=O)C(=O)O)[C@@H]3Oc4c(O)ccc5c4[C@@]31CCN(C)[C@@H]2C5
Ki: 1.3 nM
